From ChEMBL document CHEMBL2321837, “Discovery of novel inhibitors targeting the Mycobacterium tuberculosis O-acetylserine sulfhydrylase (CysK1) using virtual high-throughput screening” (Bioorg Med Chem Lett, 2013)
≈ marks a conversion by molar mass, not a printed value.

Tests used:
[1] = Cytotoxicity against HEK293T cells assessed as growth inhibition at 50 uM by MTT assay relative to control; assay type: cell-based, HEK-293T; details: human, read-out: GI
[2] = test system: Mycobacterium tuberculosis; assay: Antimycobacterial activity against Mycobacterium tuberculosis H37Rv ATCC 27294 assessed as growth inhibition by NCCLS agar dilution method; assay type: functional
Procedure, shortened: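 M. tuberculosis H37Rv (ATCC27294) agar dilution, compounds 50 to 0.78 µg/mL in duplicates. MIC taken as lowest concentration completely inhibiting growth; isoniazid and ethambutol as reference compounds.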

[3] = Cytotoxicity against HEK293T cells assessed as growth inhibition at 25 uM by MTT assay relative to control; assay type: cell-based, HEK-293T; details: human, read-out: GI
[4] = target: O-acetylserine sulfhydrylase (Mycobacterium tuberculosis) (UniProt P9WP55); assay: Inhibition of Mycobacterium tuberculosis CysK1 using O-acetyl-L-serine as substrate assessed as L-cycteine formation at 100 uM after 5 mins by spectrophotometric analysis relative to control
Procedure, shortened: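 Single-point screen of compounds at 100 µM. Assay mix (MOPS pH 7.0, O-acetyl-L-serine, CysK1) was preincubated 5 min at room temperature, then started with 1 mM sodium sulphide for 20 min. It was stopped with trichloroacetic acid (final 16.6%), then acid-ninhydrin reagent was added and heated at 96 °C for 10 min. After 1:1 ethanol dilution, OD was read at 560 nm; triplicates. Controls were DFSI tetrapeptide (100 µM, 100% inhibition) and no inhibitor (0%).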

[5] = target: T1, O-acetylserine sulfhydrylase (Mycobacterium tuberculosis, UniProt P9WP55); assay: Inhibition of Mycobacterium tuberculosis CysK1 using O-acetyl-L-serine as substrate assessed as L-cycteine formation after 5 mins by spectrophotometric analysis
Procedure, shortened: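 Dose–response: serial 1:3 dilutions prepared in 50% DMSO (final DMSO 5%). Final mix was 100 mM MOPS pH 7.0, 2 mM O-acetyl-L-serine, […] CysK1, preincubated 5 min at room temperature. The reaction was started with sodium sulphide (final 1 mM). Aliquots taken at time intervals were assayed for L-cysteine by acid-ninhydrin. Specific activity vs concentration was fitted to a sigmoid for IC50.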

[6] = target: T1, O-acetylserine sulfhydrylase; assay: Competitive inhibition of Mycobacterium tuberculosis CysK1
Procedure, shortened: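 Purified CysK1 preincubated 5 min at room temperature with 1:3 serial compound dilutions in 100 mM MOPS pH 7.0 and 2 mM O-acetyl-L-serine, 5% DMSO final. Reaction started with sodium sulphide (1 mM final); aliquots were taken at time intervals. L-cysteine was measured by acid-ninhydrin (96 °C, 10 min) at 560 nm. IC50 came from sigmoid fits of specific activity.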

| Compound | inhibition at 50 µM [1] [%] | MIC [2] [µM] | inhibition at 25 µM [3] [%] | inhibition [4] [%] | IC50 [5] [µM] | Ki [6] [µM] |
| --- | --- | --- | --- | --- | --- | --- |
| COc1ccc(C2NC(=O)N=C3C2C(=O)N=C2SC([N+](=O)[O-])=CN23)cc1 (stereo not drawn) | 7.3 | 134 (≈ 50 µg/mL) | 0 | 93.9 | – | – |
| O=C1N=C2C(C(=O)N=C3SC([N+](=O)[O-])=CN32)C(c2ccc(Br)cc2)N1 (stereo not drawn) | 11.2 | 29.6 (≈ 12.5 µg/mL) | 6.1 | 89.1 | – | – |
| CC[C@@H](CO)NCCN[C@@H](CC)CO [ETHAMBUTOL] | – | 4.71 (≈ 0.962 µg/mL) | – | – | – | – |
| Cc1ccccc1C1NC(=S)N=C2C1C(=O)N=C1SC([N+](=O)[O-])=CN12 (stereo not drawn) | 18.8 | 33.5 (≈ 12.5 µg/mL) | 3.6 | 15.9 | 17.7 | – |
| O=C1N=C2C(C(=O)N=C3SC([N+](=O)[O-])=CN32)C(c2ccccc2O)N1 (stereo not drawn) | 0 | 69.6 (≈ 25 µg/mL) | 0 | 107 | – | – |
| O=C1N=C2SC([N+](=O)[O-])=CN2C2=NC(=S)NC(c3ccccc3)C12 (stereo not drawn) | 25.3 | 69.6 (≈ 25 µg/mL) | 0 | 90.4 | – | – |
| O=C1N=C2SC([N+](=O)[O-])=CN2C2=NC(=S)NC(c3ccc(Br)cc3)C12 (stereo not drawn) | 6.5 | 28.5 (≈ 12.5 µg/mL) | 2.5 | 65.6 | – | – |
| COc1cc(C2NC(=S)N=C3C2C(=O)N=C2SC([N+](=O)[O-])=CN23)ccc1O (stereo not drawn) | 1.35 | 123 (≈ 50 µg/mL) | 0 | 89.2 | – | – |
| O=C1N=C2C(C(=O)N=C3SC([N+](=O)[O-])=CN32)C(c2cccc(Br)c2)N1 (stereo not drawn) | 2.8 | 14.8 (≈ 6.25 µg/mL) | 0 | 60.1 | – | – |
| O=C1N=C2SC([N+](=O)[O-])=CN2C2=NC(=S)NC(c3ccc([N+](=O)[O-])cc3)C12 (stereo not drawn) | 6.6 | 61.8 (≈ 25 µg/mL) | 1.64 | 70.6 | – | – |
| O=C1N=C2SC([N+](=O)[O-])=CN2C2=NC(=S)NC(c3ccc(Cl)cc3)C12 (stereo not drawn) | 14.6 | 15.9 (≈ 6.26 µg/mL) | 7.4 | 102 | – | – |
| O=C1N=C2SC([N+](=O)[O-])=CN2C2=NC(=S)NC(c3ccccc3[N+](=O)[O-])C12 (stereo not drawn) | 8.7 | 30.9 (≈ 12.5 µg/mL) | 1 | 11.3 | 30.3 | – |
| O=C1N=C2SC([N+](=O)[O-])=CN2C2=NC(=S)NC(c3c(Cl)cccc3Cl)C12 (stereo not drawn) | 30.7 | 58.4 (≈ 25 µg/mL) | 21.3 | 113 | – | – |
| COc1cc(C2NC(=O)N=C3C2C(=O)N=C2SC([N+](=O)[O-])=CN23)ccc1O (stereo not drawn) | 0 | 128 (≈ 50 µg/mL) | 0 | 90.5 | – | – |
| O=C1N=C2SC([N+](=O)[O-])=CN2C2=NC(=S)NC(c3ccc(F)cc3)C12 (stereo not drawn) | 43.4 | 16.6 (≈ 6.26 µg/mL) | 30.6 | 60 | – | – |
| COc1ccc(C2NC(=S)N=C3C2C(=O)N=C2SC([N+](=O)[O-])=CN23)cc1 (stereo not drawn) | 14.6 | 32.1 (≈ 12.5 µg/mL) | 0.2 | 9.1 | 22.7 | – |
| O=C1N=C2C(C(=O)N=C3SC([N+](=O)[O-])=CN32)C(c2ccc(Cl)cc2)N1 (stereo not drawn) | 0 | 66.2 (≈ 25 µg/mL) | 0 | 80 | – | – |

| Compound | inhibition at 50 µM [1] [%] | MIC [2] [µM] | inhibition at 25 µM [3] [%] | inhibition [4] [%] | IC50 [5] [µM] | Ki [6] [µM] |
| --- | --- | --- | --- | --- | --- | --- |
| CC[C@H](C)[C@H](NC(=O)[C@H](CO)NC(=O)[C@H](Cc1ccccc1)NC(=O)[C@@H](N)CC(=O)O)C(=O)O | – | – | – | – | 7.4 | 5 |
| O=C1N=C2C(C(=O)N=C3SC([N+](=O)[O-])=CN32)C(c2ccccc2C(F)(F)F)N1 (stereo not drawn) | 13.1 | 7.6 (≈ 3.13 µg/mL) | 5.7 | 13.8 | 17.7 | – |
| CN(C)c1ccc(C2NC(=O)N=C3C2C(=O)N=C2SC([N+](=O)[O-])=CN23)cc1 (stereo not drawn) | 4.9 | 32.4 (≈ 12.5 µg/mL) | 0 | 92.7 | – | – |
| O=C1N=C2C(C(=O)N=C3SC([N+](=O)[O-])=CN32)C(c2ccc([N+](=O)[O-])cc2)N1 (stereo not drawn) | 9.4 | 129 (≈ 50 µg/mL) | 2.6 | 54.7 | – | – |
| Cc1ccc(C2NC(=O)N=C3C2C(=O)N=C2SC([N+](=O)[O-])=CN23)cc1 (stereo not drawn) | 0 | 70 (≈ 25 µg/mL) | 0 | 57.7 | – | – |
| Cc1ccccc1C1NC(=O)N=C2C1C(=O)N=C1SC([N+](=O)[O-])=CN12 (stereo not drawn) | 20.4 | 70 (≈ 25 µg/mL) | 6 | 103 | – | – |
| CN(C)c1ccc(C2NC(=S)N=C3C2C(=O)N=C2SC([N+](=O)[O-])=CN23)cc1 (stereo not drawn) | 26.8 | 15.5 (≈ 6.24 µg/mL) | 8 | 100 | – | – |
| O=C1N=C2C(C(=O)N=C3SC([N+](=O)[O-])=CN32)C(c2ccc(F)cc2)N1 (stereo not drawn) | 10.7 | 17.3 (≈ 6.25 µg/mL) | 5.4 | 100 | – | – |
| O=C1N=C2SC([N+](=O)[O-])=CN2C2=NC(=S)NC(c3cccc(Br)c3)C12 (stereo not drawn) | 13.5 | 7.1 (≈ 3.11 µg/mL) | 6 | 39.9 | – | – |
| O=C1N=C2C(C(=O)N=C3SC([N+](=O)[O-])=CN32)C(c2c(Cl)cccc2Cl)N1 (stereo not drawn) | 0 | 121 (≈ 50 µg/mL) | 0 | 57.8 | – | – |
| Cc1ccc(C2NC(=S)N=C3C2C(=O)N=C2SC([N+](=O)[O-])=CN23)cc1 (stereo not drawn) | 14.7 | 67 (≈ 25 µg/mL) | 0 | 106 | – | – |
| O=C1N=C2C(C(=O)N=C3SC([N+](=O)[O-])=CN32)C(c2ccccc2[N+](=O)[O-])N1 (stereo not drawn) | 0 | 129 (≈ 50 µg/mL) | 0 | 93 | – | – |
| NNC(=O)c1ccncc1 [ISONIAZID] | – | 0.72 (≈ 0.0987 µg/mL) | – | – | – | – |
| O=C1N=C2C(C(=O)N=C3SC([N+](=O)[O-])=CN32)C(c2ccccc2)N1 (stereo not drawn) | 3.8 | > 146 | 1.6 | 84.1 | – | – |
| O=C1N=C2SC([N+](=O)[O-])=CN2C2=NC(=S)NC(c3ccccc3C(F)(F)F)C12 (stereo not drawn) | 52.2 | 7.3 (≈ 3.12 µg/mL) | 27.7 | 89.4 | – | – |
| O=C1N=C2SC([N+](=O)[O-])=CN2C2=NC(=S)NC(c3ccccc3O)C12 (stereo not drawn) | 12 | 33.3 (≈ 12.5 µg/mL) | 0.1 | 68.8 | – | – |
